ChEMBL document CHEMBL5331127, “Discovery of ARD-2051 as a Potent and Orally Efficacious Proteolysis Targeting Chimera (PROTAC) Degrader of Androgen Receptor for the Treatment of Advanced Prostate Cancer” (J Med Chem, 2023)
Calls of active or inactive are those of the source. No cut-off for these calls is given here.

Legend:
[1] = Metabolic stability in monkey liver microsomes assessed as half life at 1 uM measured upto 45 mins in presence of NADPH by LC-MS/MS analysis; format: ADME, Macaca mulatta, Microsome; conditions: rhesus monkey, 0.75 h
In short: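 Pooled liver microsomes from each species: 1 μM compound with 0.5 mg/mL microsomes and 1.7 mM NADPH in 0.1 M K-phosphate, pH 7.4, 5 mM MgCl2, 37 °C. Sampled at 0, 5, 10, 15, 30 and 45 min with cold ACN quench. No-NADPH incubation as negative control; ketanserin as positive control. LC-MS/MS; half-life from ln(remaining) versus time.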

Mus musculus = test: In vivo induction of androgen receptor degradation in human VCaP cells xenografted in CB17 SCID mouse assessed as reduction in KLK3 mRNA level at 12.5 mg/kg, po measured after 6 to 24 hrs by qRT-PCR analysis; format: functional, organism-based; conditions: time 6-24 hrs
[2] = target: T1, Androgen receptor (Homo sapiens) (UniProt P10275); test: Induction of androgen receptor degradation in human VCaP cells at 0.01 uM after 24 hrs by Western blotting analysis relative to control; format: cell-based
T1 sequence (whole entry): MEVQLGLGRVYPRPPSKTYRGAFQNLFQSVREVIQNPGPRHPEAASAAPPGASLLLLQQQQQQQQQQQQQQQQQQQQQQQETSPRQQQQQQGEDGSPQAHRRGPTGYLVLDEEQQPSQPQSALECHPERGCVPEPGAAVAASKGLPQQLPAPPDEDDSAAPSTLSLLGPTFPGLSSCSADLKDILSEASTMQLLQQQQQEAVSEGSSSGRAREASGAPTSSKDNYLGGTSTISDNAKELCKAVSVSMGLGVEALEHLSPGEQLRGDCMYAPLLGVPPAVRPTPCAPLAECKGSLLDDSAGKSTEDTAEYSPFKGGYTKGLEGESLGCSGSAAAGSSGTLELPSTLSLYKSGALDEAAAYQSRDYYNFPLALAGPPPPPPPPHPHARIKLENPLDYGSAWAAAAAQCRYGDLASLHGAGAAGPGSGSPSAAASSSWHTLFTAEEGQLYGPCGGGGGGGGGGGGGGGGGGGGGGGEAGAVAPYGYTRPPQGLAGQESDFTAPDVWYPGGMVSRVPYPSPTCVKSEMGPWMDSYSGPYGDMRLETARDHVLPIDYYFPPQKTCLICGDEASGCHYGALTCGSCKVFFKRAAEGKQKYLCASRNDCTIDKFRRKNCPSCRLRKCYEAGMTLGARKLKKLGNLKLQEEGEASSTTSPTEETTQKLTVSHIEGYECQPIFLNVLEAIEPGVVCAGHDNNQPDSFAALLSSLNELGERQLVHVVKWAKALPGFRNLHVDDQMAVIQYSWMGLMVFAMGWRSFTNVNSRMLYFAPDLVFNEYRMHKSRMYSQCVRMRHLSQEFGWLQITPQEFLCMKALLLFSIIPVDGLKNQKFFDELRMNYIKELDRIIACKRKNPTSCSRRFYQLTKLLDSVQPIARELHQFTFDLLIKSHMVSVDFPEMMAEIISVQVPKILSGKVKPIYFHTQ
In short: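 VCaP cells treated for 24 h at 10, 100 or 1000 nM. AR protein measured by Western blotting.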

[3] = Downregulation of KLK3 gene expression in human LNCaP cells at 0.3 nM incubated for 24 hrs by qRT-PCR analysis; format: functional
In short: (§1)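 LNCaP cells (RPMI 1640) or VCaP cells (DMEM Glutamax), both with 10% FBS, treated for 24 h. KLK3 mRNA measured by qRT-PCR and calculated by the comparative CT method against GAPDH and vehicle.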

VCaP = test: Induction of androgen receptor degradation in human VCaP cells at 100 nM pretreated with MG132 for 2 hrs followed by compound addition and 3 hrs by Western blot analysis; format: functional, cell-based; conditions: time 5.0 hrs
In short: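 LNCaP or VCaP cells pretreated 2 h with DMSO, ARi-12 (10 μM), thalidomide (10 μM), MG-132 (3 μM) or MLN4924 (0.5 μM), then given degrader at 100 nM for 3 h. AR measured by Western blot with GAPDH as loading control.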

[4] = Oral bioavailability in Beagle dog at 3 mg/kg measured up to 24 hrs by LC-MS/MS analysis; format: ADME, organism-based, Canis lupus familiaris; conditions: in vivo
In short: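 Male Beagle dogs. IV 1 mg/kg in 10% PEG400 + 90% PBS (pH 8.0); PO 3 mg/kg in 90% PEG400 + 10% Cremophor. Plasma PK to 24 h; F from IV and PO exposure.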

[5] = target: Androgen receptor (Homo sapiens) (UniProt P10275); test: In vivo induction of androgen receptor degradation in human VCaP cells xenografted in CB17 SCID mouse assessed as reduction in AR protein level at 12.5 mg/kg, po measured after 6 hrs by […] analysis; parameters: scale not given: the % may be the effect or the level left
[6] = Downregulation of KLK3 gene expression in human VCaP cells at 30 nM incubated for 24 hrs by qRT-PCR analysis; format: functional; in short: as §1
Cytochrome P450 2C8 = target: T2, Cytochrome P450 2C8 (Homo sapiens, UniProt P10632); test: Inhibition of CYP2C8 in human liver microsomes preincubated for 5 mins followed by NADPH addition and measured after 20 mins by LC/MS analysis; format: ADME, Microsome
T2 sequence (P10632 whole entry): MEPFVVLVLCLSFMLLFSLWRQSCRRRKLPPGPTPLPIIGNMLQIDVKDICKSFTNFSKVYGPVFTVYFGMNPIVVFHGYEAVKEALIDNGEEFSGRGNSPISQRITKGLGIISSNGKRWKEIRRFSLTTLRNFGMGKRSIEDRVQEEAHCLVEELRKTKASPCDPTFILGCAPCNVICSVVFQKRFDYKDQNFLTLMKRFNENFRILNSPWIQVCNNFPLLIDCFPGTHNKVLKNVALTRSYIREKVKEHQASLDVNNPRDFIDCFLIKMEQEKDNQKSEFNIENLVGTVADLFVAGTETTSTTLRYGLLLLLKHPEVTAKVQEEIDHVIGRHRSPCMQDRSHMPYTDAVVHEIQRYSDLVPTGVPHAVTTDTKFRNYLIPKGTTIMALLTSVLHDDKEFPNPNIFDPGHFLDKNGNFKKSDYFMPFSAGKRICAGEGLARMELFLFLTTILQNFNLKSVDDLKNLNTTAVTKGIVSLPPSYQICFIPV

[7] = Drug concentration in ICR mouse plasma at 10 mg/kg, po measured after 24 hrs; format: ADME, organism-based
In short: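 Mice given a single 10 mg/kg dose by oral gavage, 3 mice per time point. Plasma drug levels measured at 1, 3, 6 and 24 h; mean ± SD reported.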

[8] = Drug concentration in CB17 SCID mouse tumor xenografted with human VCaP cells at 12.5 mg/kg, po measured after 6 hrs by LC-MS/MS analysis; format: ADME, organism-based, Neoplasm; conditions: read-out: Ct
In short: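 SCID mice bearing one VCaP tumour each given a single oral 12.5 mg/kg dose in 100% PEG200. Plasma and tumour tissue collected at 6 and 24 h, 3 mice per time point. Values are mean ± SD.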

[9] = Half life in Beagle dog at 3 mg/kg, po measured up to 24 hrs by LC-MS/MS analysis; format: ADME, organism-based, Canis lupus familiaris; conditions: in vivo
In short: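 Male Beagle dogs dosed orally at 3 mg/kg in 90% PEG400 + 10% Cremophor.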

Structure (SMILES): C[C@H]1CC2(CCN(c3ccc(C(=O)N4CCN(C5CN(c6ccc7c(c6)C(=O)N(C6CCC(=O)NC6=O)C7=O)C5)CC4)cc3)CC2)CN1c1ccc(C#N)c(Cl)c1 (some centres not stated)
- t1/2 [1]: > 1 h
- Activity (Mus musculus): Active
- Activity [2]: > 95%
- Activity [3]: 53%
- Activity (VCaP): inactive
- F [4]: 46%
- Activity [5]: 73%
- Activity [6]: 87%
- IC50 (Cytochrome P450 2C8): > 10 µM
- concentration at 24 h [7]: 77 ng/mL
- concentration at 6 h [8]: 946 ng/mL
- t1/2 [9]: 3.4 h
